Measurements gathered from unrelated publications.
CYP1A2: Cytochrome P450 1A2 (CYP1A2, Homo sapiens, UniProt P05177)
CYP3A4: Cytochrome P450 3A4 (CYP3A4, Homo sapiens, UniProt P08684)

Structure (SMILES) | target or system | assay | test system | setting | quantity | result
S=C(Nc1ccc2c(c1)Cc1ccccc1-2)Nc1ccc2c(c1)Cc1ccccc1-2 | BHK-21 | cell growth or viability, MTT | – | 42 h | CC50 | 236 µM
COC(=O)C1CCN(C(=O)c2ccc(NCc3cnc4nc(N)nc(N)c4n3)cc2)CC1 | CYP1A2 | enzyme activity, inhibitor, luciferase | – | 10 µM | inhibition | -8.49%
Cc1cc(C)nc(Nc2ncc(C(=O)NCCc3c(C)[nH]c4ccccc34)cn2)c1 | – | metabolic stability | cynomolgus monkey, liver microsomes | 1 µM | microsomal CLint | 99 µL/min/mg
CCCCCCCC(=O)N[C@@H](CCCCN)C(=O)N[C@@H](CCCCN)C(=O)N[C@@H](C)C(=O)N[C@@H](CC(C)C)C(=O)N[C@@H](CCCCN)C(=O)N[C@@H](CC(C)C)C(=O)N[C@@H](C)C(=O)N[C@@H](CCCCN)C(=O)N[C@@H](CCCCN)C(=O)N1CCC[C@H]1C(=O)N[C@@H](CC(C)C)C(=O)N[C@@H](CCCCN)C(=O)N[C@@H](CC(C)C)C(=O)N[C@@H](CC(C)C)C(=O)N[C@@H](CCCCN)C(N)=O | – | – | female CD-1 mouse, blood | intravenous, 3 mg/kg, single dose | Cmax | 1420 ng/mL
NCCc1ccccn1 | CYP3A4 | thermal stability | – | – | ΔTm | -0.1 °C
CCc1cc(/C(C)=N/OCc2ccc(C3CCCCC3)c(C(F)(F)F)c2)ccc1CN1CC(C(=O)O)C1 | CYP3A4 | enzyme activity, inhibitor | human, liver microsomes | 200 µM, 20 min, midazolam probe | inhibition | 11.5%
Cc1ccccc1/C=C1/SC(=O)NC1=O | BHK-21 | cell growth or viability, MTT | – | – | CC50 | > 100 µM
CCS(=O)(=O)N1CC(CC#N)(n2cc(-c3ncnc4[nH]ccc34)cn2)C1 | Vero | cell growth or viability, resazurin | – | – | CC50 | > 60 µM
O=c1[nH]cnc2c1nnn2-c1cccc(Cl)c1 | BHK-21 | cell growth or viability, MTT | – | – | CC50 | > 1000 µM
Cc1cccc(F)c1N1CCC(N2Cc3cn(CC(C)(F)F)nc3N(Cc3ccccc3C(F)(F)F)C2=O)CC1 | CYP3A4 | enzyme activity, inhibitor | human, liver microsomes | midazolam probe | IC50 | > 10 µM
NC(=O)C(NC(=O)C1CC(c2ccccc2)C1)c1ccccc1 (stereo not shown) | BHK-21 | cell growth or viability, MTT | – | – | CC50 | > 100 µM
CCC[C@@](N)(CO)CCc1ccc(OCCCCCC(C)C)cc1 | CYP1A2 | enzyme activity, inhibitor | – | – | IC50 | > 50 µM
O=C(Nc1ncc([N+](=O)[O-])s1)c1cccs1 | BHK-21 | cell growth or viability, MTT | – | – | CC50 | > 1 µM
Cc1nc2c([nH]1)c(=O)n(C)c(=O)n2Cc1ccco1 | CYP1A2 | enzyme activity, inhibitor | human, liver microsomes | 40 µM | inhibition | 71%
O=C1NC(=O)/C(=C\c2ccc3ccccc3c2)S1 | BHK-21 | cell growth or viability, MTT | – | – | CC50 | > 100 µM
O=C(O)C(F)(F)C(F)(F)C(F)(F)C(F)(F)C(F)(F)C(F)(F)C(F)(F)F | Solute carrier organic anion transporter family member 1B1 (SLCO1B1, Homo sapiens, UniProt Q9Y6L6) | transporter uptake, substrate | CHO | 1 min, pH 7.4 | Km | 52.6 µM
